The list is not random: actives were taken first. Their share in the collection is about 1.8%.
Gli-Sufu block: antagonists of Gli-Sufu signaling; Sufu-KO-LIGHT fibroblasts, Gli luciferase reporter luminescence; inhibition, % at 5 µM; 340,000 compounds, 0.74% hits; AID 588413;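 active means inhibition above about 55%, limit read from the data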;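 further: 0% = DMSO-treated cells and 100% = wells with medium but no cells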
Hep lipid drop: hepatic lipid droplet formation modulation; inhibition, % at 6.5 µM; AID 1656; AML12 mouse hepatocytes, oleate lipid droplets, BODIPY imaging; 240,000 compounds, 0.4% hits;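 active means lipid droplet intensity inhibited by at least 50%, with more than 500 cells counted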
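Material – AML12 mouse liver cells · Also added – oleate loading, 100 µM · Compound dosing – 6.5 µM single-point dosing · Times – overnight treatment with compound plus oleate · Measured by – fluorescence imaging, 20x objective, two fields per well · Read-out – percent inhibition of filter-corrected integrated lipid droplet intensity per well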
697 NFkB inh: inhibitors of the PMA/ionomycin-induced NF-kB reporter in 697 B cells; AID 435022; inhibition, % at 4 µM; 697 B-cell NF-kB luciferase reporter, 16 h; 330,000 compounds, 0.33% hits; in the data active means inhibition above about 35%
H9c2 TAG inh: triacylglycerol accumulation inhibition; 230,000 compounds, 0.66% hits; inhibition, % at 12.5 µM; H9c2 cells, Nile Red lipid (TAG) fluorescence; cells loaded with 200 µM oleic acid; AID 651582;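 active means pattern-corrected inhibition of lipid staining of at least 50% with the nuclear-stain viability signal not falling by more than 50%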;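 further: 0% = DMSO wells and 100% = triacsin C control wells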
iPSC survival up: hiPSC single-cell survival enhancement. ATPlite luminescence; 100% = ROCK inhibitor wells, 0% = DMSO. survival enhancement, % at 20 µM. 360,000 compounds, 0.044% hits. AID 602274; in the data active means survival enhancement above about 18%;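 further: cells exposed to compounds for 16 hours before the ATP read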
Jurkat NFkB inh: inhibitors of the PMA/ionomycin-induced NF-kB reporter in Jurkat cells. 330,000 compounds, 0.53% hits. PMA/ionomycin-induced NF-kB luciferase reporter, luminescence. inhibition, % at 4 µM; in the data active means inhibition above about 50%
Gli-Sufu confirm: confirmation of Gli-SUFU pathway antagonists; shares compounds with Gli-Sufu block; Sufu-KO-LIGHT cells, Gli luciferase reporter, luminescence; inhibition, % at 5 µM; 2,500 compounds, 40% hits; AID 602428;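 active means mean inhibition at 5 µM reaching about 45%, limit read from the data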;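 further: plate controls were DMSO-treated cells for no effect and wells lacking cells for full effect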
Gli cytotox: cytotoxicity counter-screen for Gli-SUFU antagonists; shares compounds with Gli-Sufu block; Sufu-KO-LIGHT cells cytotoxicity, ATP luminescence; cytotoxicity, % at 5 µM; 2,500 compounds, 32% hits; AID 651994;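 active means mean cytotoxicity at 5 µM above about 25%, limit read from the data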;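 further: cells exposed to compound overnight for roughly 16 to 18 hours; plate controls were DMSO wells with cells for no effect and medium without cells for full effect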
Wnt3a cs: inhibits Wnt3a reporter, counter-screen for Gli-SUFU antagonists | shares compounds with Gli-Sufu block | Wnt-LIGHT cells, Wnt3a-driven luciferase reporter, luminescence | inhibition, % at 6.25 µM | 2,500 compounds, 20% hits | AID 651995;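 active means mean inhibition above about 25%, limit read from the data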
The depositor's hits bear a star; nt = no result given.

SMILES	Gli-Sufu block	Hep lipid drop	697 NFkB inh	H9c2 TAG inh	iPSC survival up	Jurkat NFkB inh	Gli-Sufu confirm	Gli cytotox	Wnt3a cs
NC(=O)NOCc1ccc(Cl)cc1Cl	-1	5	-7	4	1	0	nt	nt	nt
Cn1c(N)c(C(=O)COC(=O)c2ccc(S(=O)(=O)N3CCCCC3)cc2)c(=O)n(C)c1=O	nt	-25	15	nt	nt	-6	nt	nt	nt
Clc1ccccc1-c1nnc(-c2ccc3c(c2)OCO3)o1	-62	-6	-159	-8	-2	-149	nt	nt	nt
O=C(Nc1ccc2c(c1)OCO2)Nc1ccc2c(c1)OCO2	-80	5	-113	nt	-4	-104	nt	nt	nt
CCOC(=O)C1(CCc2ccccc2)CCN(Cc2cc(OC)c(OC)cc2OC)CC1	60*	-2	-13	4	-1	29	18	15	-43
CCCOc1nc2c(c(=O)n(C)c(=O)n2C)n1Cc1cccc2ccccc12	57*	nt	-70	nt	0	18	58*	40*	9
CCC1Sc2ccc(S(=O)(=O)CCC(=O)Nc3ccccc3Cl)cc2NC1=O (stereo not drawn)	51	-16	-23	nt	0	-7	12	23	17
COc1ccc(CNCC(C)NCc2ccc(OC)c(OC)c2)cc1OC (stereo not drawn)	61*	2	-1	nt	0	15	7	25	-28
CC(C)C(NC(=O)c1ccccc1F)C(=O)NCc1ccc(F)cc1 (stereo not drawn)	-5	-6	0	nt	0	-5	nt	nt	nt
O=C(CN1CCCC1)N/N=C/c1c(O)ccc2ccccc12	55	-28	8	42	-1	20	66*	37*	60*
CC(C)(C)C1CCc2c(sc(NC(=O)CSc3ncn[nH]3)c2C#N)C1 (stereo not drawn)	3	8	-11	22	-1	-10	nt	nt	nt
CC(=O)c1cn(CCOc2ccccc2C)c2ccccc12	65*	nt	25	nt	0	40	56*	25	30*
CC(C)COc1cccc(C(=O)Nc2ccc(CN3CCOCC3)cc2)c1	51	12	-21	nt	-1	-10	16	12	3
CC(=O)N1c2ccc(S(=O)(=O)N3CCC(C(=O)N4CCN(c5cccc(C(F)(F)F)c5)CC4)CC3)cc2CC1C (stereo not drawn)	74*	-65	-16	nt	-1	34	81*	34*	17
Cc1ccc(S(=O)(=O)NCCN2CCOCC2)c(C)c1C	7	2	-8	14	-1	-12	nt	nt	nt
COc1cccc(NC(=O)CCC(=O)Nc2ccc3nc(N4CCOCC4)cc(C)c3c2)c1	-40	14	-16	nt	0	-19	nt	nt	nt
Cc1ccc2cc(CN(Cc3cccs3)Cc3nnnn3CC3CCCO3)c(=O)[nH]c2c1 (stereo not drawn)	1	2	20	nt	2	-5	nt	nt	nt
CCCCN(C)C(=O)Cn1c(=O)oc2cc(S(=O)(=O)N3CC(C)CC(C)C3)ccc21 (stereo not drawn)	-9	2	5	-13	0	-1	nt	nt	nt
O=[N+]([O-])c1ccc(Cl)c(NC2=NCCCCC2)c1	-20	-53	3	nt	0	2	nt	nt	nt
CCN(CC)S(=O)(=O)c1ccc(C)c(NC(=S)N2CCN(Cc3ccc4c(c3)OCO4)CC2)c1	64*	23	-18	-20	-1	27	43	24	7
CN1C(=CC=C2C=C(I)C(=O)C(I)=C2)C(C)(C)c2ccccc21	41	-3	nt	-26	-1	nt	nt	nt	nt
O=S(=O)(c1cccc2cccc(Cl)c12)N1CCCC1	-8	5	4	-16	0	1	nt	nt	nt
Cc1ccc2nc3c(cc(S(=O)(=O)c4ccccc4)c(=N)n3Cc3ccco3)c(=O)n2c1	51	-8	-109	-5	-1	-86	-1	15	-39

Screening results deposited in PubChem by Sanford-Burnham Center for Chemical Genomics.
